Measured values: ChEMBL document CHEMBL5385965, “Discovery of novel positive allosteric modulators targeting GluN1/2A NMDARs as anti-stroke therapeutic agents” (RSC Med Chem, 2024)
Activity calls are given as the source filed them. The calls are words filed in the database; no cut-off is given here.

target: Glutamate NMDA receptor; GRIN1/GRIN2B (Homo sapiens) (UniProt Q05586+Q13224); experiment: Positive allosteric modulation of GluN1/N2B (unknown origin) transfected in HEK293 cells assessed as potentiation of Glu/Gly-induced calcium influx by Cal-520 AM dye based assay; assay type: cell-based
Summary of the method: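 HEK293 cells were co-transfected 1:1 with GluN1 plus GluN2A or GluN2B at 90% confluence and seeded 40 000/well on poly-D-lysine plates overnight. Cells were loaded with Cal-520 AM for 1.5 h at 37 °C, and compounds were tested at 10 μM. Responses to Glu (2 mM)/Gly (100 μM) were recorded in HEPES-buffered Tyrode's (pH 7.2) at Ex 485/Em 515 nm every 1.6 s, expressed as area under the FMAX/F0 curve.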

Row | Activity | SMILES
1 | inactive | CC(C)=CCC/C(C)=C/COc1ccc2ccc(=O)oc2c1
2 | inactive | COc1cc(/C=C/C(=O)NCCc2ccc(O)cc2)cc(OC)c1O
3 | inactive | COc1cc(/C=C/C(=O)NCCc2ccc(O)cc2)ccc1O
4 | inactive | O=C(CCCCc1ccc2c(c1)OCO2)N1CCCCC1
5 | inactive | CCN(CC)CCCC(C)Nc1ccnc2cc(Cl)ccc12 (configuration not stated)
6 | inactive | COc1cc(C(=O)OCCCCNC(=N)N)cc(OC)c1O
7 | inactive | O=C(CCc1ccccc1)C[C@@H](O)/C=C/c1ccccc1
8 | inactive | CC(Cc1ccc(O)c(O)c1)C(C)Cc1ccc(O)c(O)c1 (configuration not stated)
9 | inactive | C[C@H](CCc1ccc(O)cc1)NCCc1ccc(O)c(O)c1
10 | inactive | CC(C)=CCC/C(C)=C/COc1c2ccoc2cc2oc(=O)ccc12
11 | inactive | CCCCCCC/C=C/C(=O)CCc1ccc(O)c(OC)c1
12 | inactive | O=C(/C=C/c1ccc(O)c(O)c1)OC(Cc1ccc(O)c(O)c1)C(=O)O (configuration not stated)
